Assays:
[1] = Effect of inducer treatment on body and liver weights of rats; assay type: in vivo, Sprague-Dawley rats; details: i.p. inducer treatment
CYP3A2 = experiment: Hepatic P450 transcript levels; assay type: in vivo, Sprague-Dawley rats; details: liver slices from male rats
CYP1A2 = experiment: Hepatic P450 transcript levels; assay type: in vivo, Sprague-Dawley rats; details: liver slices from male rats
[2] = system: hippocampal tissue slices; experiment: PCB 136 levels in hippocampal tissue slice cultures relative to medium; assay type: in vitro ADME, Sprague Dawley rats (PND4 pups); details: for Medium-to-tissue slice ratio of PCB 136: day 14
How it was run: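 Hippocampi from PND4 rat pups were cultured as slices. From 5 DIV, racemic test compound (5 μM; vehicle 0.1% DMSO) was added to 1 mL medium per well, renewed every 2 days for 14 days. Medium from each change and slices at day 14 were stored at −20 °C and analysed. The medium-to-slice ratio was taken at day 14.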

[3] = system: hippocampal slice cultures; experiment: Propidium iodide; assay type: cell-based, Sprague Dawley rats (PND4 pups)
[4] = system: hippocampal slice cultures; experiment: LDH release in hippocampal slice cultures; assay type: cell-based, Sprague Dawley rats (PND4 pups); details: PCB 136 ≤ 5 μM for 14 d
How it was run: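 Hippocampi from PND4 pups of timed-pregnant Sprague Dawley rats were cultured as slices. From 5 DIV, racemic test compound or vehicle (0.1 % DMSO) was added to 1 mL medium, renewed every 2 days for 14 days. LDH release was measured with a membrane-integrity fluorescence kit. Mean ± SEM, n = 2 wells per group.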

liver tissue slices [5] = experiment: Formation of hydroxylated PCB 136 metabolites in liver tissue slices; assay type: in vitro ADME, Sprague-Dawley rats; details: for ΣOH-PCB as percent of PCB 136: PCB 136 5 μM (10 nmol), 2 h, slices plus medium
liver tissue slices [6] = experiment: Liver slice viability; assay type: cell-based, Sprague-Dawley rats
How it was run: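 Liver slices came from adult rats, either naive or pretreated with PB or DEX, taken 24 h after the last dose into cold Krebs-Henseleit buffer, pH 7.5. Two slices per vial in 2 mL buffer received test compound (final 5 μM) or DMSO, 2 h, 37 °C, 5 % CO2/95 % air. LDH in medium and homogenate gave % release = A1×D1/(A1×D1+A2×D2); viable was <30 %.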

ryanodine receptor (RyR) = details: ref Pessah et al., 2006; cited from earlier work
liver tissue slices [7] = experiment: PCB 136 levels and partitioning in liver tissue slice incubations; assay type: in vitro ADME, Sprague-Dawley rats
How it was run: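 Two liver slices were placed in 2 mL K-H buffer and given test compound (final 5 μM; 10 nmol per incubation; DMSO) for 2 h at 37 °C, 5% CO2/95% air. Slices were washed in cold buffer and homogenized. Medium and homogenate were quantified by GC-63Ni-μECD (DB1-MS column); calibration was linear over 1–1000 ng/mL. Slice levels are per mg protein and as % of dose. n=2 or 3 animals, triplicate incubations, mean ± SD.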

[8] = DEX-treated female rats, PCB 136 5 μM (10 nmol), 2 h, 37°C
[9] = DEX-treated male rats, PCB 136 5 μM (10 nmol), 2 h, 37°C
[10] = PB-treated female rats, PCB 136 5 μM (10 nmol), 2 h, 37°C
[11] = PB-treated male rats, PCB 136 5 μM (10 nmol), 2 h, 37°C
[12] = naïve control (CTL) female rats, PCB 136 5 μM (10 nmol), 2 h, 37°C
[13] = naïve control (CTL) male rats, PCB 136 5 μM (10 nmol), 2 h, 37°C

CCC1(c2ccccc2)C(=O)NC(=O)NC1=O [Phenobarbital (PB), phenobarbital]
Liver weight ([1]; female rats): 10.1 ± 0.4 g
Liver-to-final body weight ratio ([1]; female rats): 4.5 ± 0.2
Percent change in body weight ([1]; female rats): 5.5 ± 1.3%
Liver weight ([1]; male rats): 16.0 ± 2.0 g
Liver-to-final body weight ratio ([1]; male rats): 5.3 ± 0.9
Percent change in body weight ([1]; male rats): −2.0 ± 7.0%
CYP3A2 transcript level vs CTL (CYP3A2): significantly induced by DEX but not PB
CYP1A2 transcript level vs CTL (CYP1A2): not changed

Clc1ccc(Cl)c(-c2c(Cl)ccc(Cl)c2Cl)c1Cl [PCB 136, 2,2′,3,3′,6,6′-hexachlorobiphenyl]
PCB 136 in slices as percent of the PCB 136 (1.8 μg) added on day 12 ([2]; female pups): 1.5 ± 0.8%
Average PCB 136 amount associated with the tissue slices ([2]; female pups, after 14 days): 27 ± 15 ng
Medium-to-tissue slice ratio of PCB 136 ([2]; female pups): 24 ± 8
PCB 136 in slices as percent of total PCB dose added ([2]; female pups, total dose 12.6 μg): 0.2%
PCB 136 in slices as percent of the PCB 136 (1.8 μg) added on day 12 ([2]; male pups): 1.8 ± 0.3%
PCB 136 amount associated with tissue slices ([2]; male pups, after 14 days): 32 ± 6 ng
Medium-to-tissue slice ratio of PCB 136 ([2]; male pups): 26 ± 10
PCB 136 in slices as percent of total PCB dose ([2]; male pups, total dose 12.6 μg): 0.3%
Average PCB 136 concentration in the incubation medium ([2]; slice cultures from female pups, 5 μM racemic PCB 136, 14 days): 830 ± 80 ng/mL
Average PCB 136 levels in the incubation medium ([2]; slice cultures from male pups, 5 μM racemic PCB 136, 14 days): 570 ± 220 ng/mL
PI uptake (confocal images) ([3]; PCB 136 at 5 μM for 14 days vs vehicle): no significant differences
PI uptake ([3]; racemic PCB 136 at 5 or 10 μM, 3 d exposure from 5 DIV, vs vehicle): had no significant effect on PI uptake
LDH release relative to vehicle controls [4]: did not significantly alter LDH release
ΣOH-PCB as percent of PCB 136 (liver tissue slices [5]; DEX-treated female rats): 2.7 ± 1.3%
ΣOH-PCB as percent of PCB 136 (liver tissue slices [5]; PB-treated female rats): 5.3 ± 1.1%
ΣOH-PCB as percent of PCB 136 (liver tissue slices [5]; PB-treated male rats): 11 ± 2.7%
Percent of total PCB 136 metabolized to OH-PCBs (liver tissue slices [5]; liver slices from female rats, within 2 h): ≤ 5%
Percent of total PCB converted to OH-PCBs (liver tissue slices [5]; liver slices from male rats): at least 11%
ΣOH-PCB as percent of PCB 136 (liver tissue slices [5]; naïve control (CTL) male rats): 1.1 ± 0.4%
Acute toxicity to liver slices (liver tissue slices [6]; 2 h incubation with PCB 136 at 5 μM): not acutely toxic
LDH release to the medium (liver tissue slices [6]; all slices used in the PCB 136 metabolism experiments, 2 h incubation): 13.2 ± 6.6%
LDH release (liver tissue slices [6]; slices treated with PCB 136 5 μM, 2 h): 13.1 ± 6.6%
RyR activity / sensitization (ryanodine receptor (RyR)): RyR active
PCB 136 in medium (liver tissue slices [7]; [8]): 6.7 ± 0.7 nmol
PCB 136 in tissue slices (liver tissue slices [7]; [8]): 2.1 ± 0.3 nmol
PCB 136 in tissue slices (liver tissue slices [7]; DEX-treated female rats, PCB 136 5 μM, 2 h): 42 ± 14 ng/mg protein
PCB 136 in medium (liver tissue slices [7]; [9]): 5.7 ± 0.3 nmol
PCB 136 in tissue slices (liver tissue slices [7]; [9]): 1.8 ± 0.4 nmol
PCB 136 in tissue slices (liver tissue slices [7]; DEX-treated male rats, PCB 136 5 μM, 2 h): 27 ± 7 ng/mg protein
PCB 136 in medium (liver tissue slices [7]; [10]): 9.5 ± 0.5 nmol
PCB 136 in tissue slices (liver tissue slices [7]; [10]): 2.5 ± 0.4 nmol
PCB 136 in tissue slices (liver tissue slices [7]; PB-treated female rats, PCB 136 5 μM, 2 h): 53 ± 10 ng/mg protein
PCB 136 in medium (liver tissue slices [7]; [11]): 8.6 ± 0.4 nmol
PCB 136 in tissue slices (liver tissue slices [7]; [11]): 1.3 ± 0.3 nmol
PCB 136 in tissue slices (liver tissue slices [7]; PB-treated male rats, PCB 136 5 μM, 2 h): 21 ± 6 ng/mg protein
Percent of total PCB 136 associated with liver tissue slices (liver tissue slices [7]; both sexes, all treatment groups): 13–25%
PCB 136 in tissue slices as percent of total PCB 136 dose added (liver tissue slices [7]; female liver slices, 2 h): 21–25%
PCB 136 in tissue slices as percent of total PCB 136 dose (liver tissue slices [7]; male liver slices, 2 h): 13–23%
PCB 136 in medium (liver tissue slices [7]; [12]): 8.5 ± 0.1 nmol
PCB 136 in tissue slices (liver tissue slices [7]; [12]): 2.4 ± 0.5 nmol
PCB 136 in tissue slices (liver tissue slices [7]; naïve control (CTL) female rats, PCB 136 5 μM, 2 h): 45 ± 15 ng/mg protein
PCB 136 in medium (liver tissue slices [7]; [13]): 6.3 ± 0.3 nmol
PCB 136 in tissue slices (liver tissue slices [7]; [13]): 2.3 ± 0.1 nmol
PCB 136 in tissue slices (liver tissue slices [7]; naïve control (CTL) male rats, PCB 136 5 μM, 2 h): 33 ± 5 ng/mg protein
